# In ChEMBL document CHEMBL2029338, “Synthesis, biological evaluation, and molecular docking studies of benzyl, alkyl and glycosyl [2-(arylamino)-4,4-dimethyl-6-oxo-cyclohex-1-ene]carbodithioates, as potential immunomodulatory and immunosuppressive agents” (Bioorg Med Chem, 2012):
# Test system: J774.2
# Test: Antiinflammatory activity in lipopolysaccharide-induced mouse J774.2 cells assessed as inhibition of nitric oxide production at 25 ug/mL after 24 hrs by Griess method
# Format: functional
# Details: J774.2, 24 h
# Outline: (§1)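 J774.2 mouse macrophages grown in DMEM with 10% FBS, seeded at 10⁶ cells/mL. NOS-2 induced with E. coli LPS; compounds at 25 µg/mL added right after LPS, 37 °C, 5% CO₂. Supernatant taken at 24 h and nitrite read by Griess reagent (sulfanilamide, then naphthylethylenediamine in 2.5% phosphoric acid), 10 min at 23 °C, A550. Quantified against a sodium nitrite standard curve; mean ± SD of duplicate readings.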
row,SMILES,inhibition at 25 µg/mL [%]
1,CCCCSC(=S)C1=C(Nc2ccc(Br)cc2)CC(C)(C)CC1=O,18.9
2,CC1(C)CC(=O)C(C(=S)SCc2ccccc2)=C(Nc2ccc(Cl)cc2)C1,10.4
3,CC(=O)OC[C@H]1O[C@@H](SC(=S)C2=C(Nc3ccc(Cl)cc3Cl)CC(C)(C)CC2=O)[C@H](OC(C)=O)[C@@H](OC(C)=O)[C@@H]1OC(C)=O,57.2
4,CC1(C)CC(=O)C=C(Nc2ccc(Br)cc2)C1,62.7
5,CC1(C)CC(=O)C=C(Nc2ccc(Cl)cc2)C1,62.4
6,CCCCSC(=S)C1=C(Nc2ccc(Cl)cc2Cl)CC(C)(C)CC1=O,35.2
7,CC1(C)CC(=O)C(C(=S)SCc2ccccc2)=C(Nc2ccc(Cl)cc2Cl)C1,39.5
8,CC(=O)OC[C@H]1O[C@@H](SC(=S)C2=C(Nc3ccc(Br)cc3)CC(C)(C)CC2=O)[C@H](OC(C)=O)[C@@H](OC(C)=O)[C@@H]1OC(C)=O,68.4
9,CCCCCCCCCCCSC(=S)C1=C(Nc2ccc(Br)cc2)CC(C)(C)CC1=O,32.1

# Organism: Homo sapiens
# Test: (§2) Antiinflammatory activity in human whole blood phagocytes assessed as inhibition of respiratory burst measuring ROS after 30 mins by luminol-enhanced chemiluminescence assay
# Format: functional, cell-based
# Details: not given
# Outline: (§3)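 Luminol-enhanced chemiluminescence of whole blood phagocytes. Compounds at 1.0, 10 and 100 µg/mL in HBSS⁺⁺ (with Ca²⁺/Mg²⁺) were incubated with whole blood diluted 1:50 for 30 min at 37 °C. Luminol and serum-opsonized zymosan (S. cerevisiae) were then added. ROS kinetics were monitored by luminometer for 50 min in repeated scan mode, with positive, negative and blank controls.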
row,SMILES,inhibition
1,CC(C)=NNC1=C2C(=S)NN=C2CC(C)(C)C1,Dose-dependent effect

# Test system: not listed separately
# Test: as §2
# Format: functional, cell-based
# Details: 0.5 h
# Outline: as §3
row,SMILES,IC50 [µg/mL]
1,CCCCSC(=S)C1=C(Nc2ccc(Br)cc2)CC(C)(C)CC1=O,> 100
2,CC1(C)CC(=O)C(C(=S)SCc2ccccc2)=C(Nc2ccc(Cl)cc2)C1,> 100
3,CC(=O)OC[C@H]1O[C@@H](SC(=S)C2=C(Nc3ccc(Cl)cc3Cl)CC(C)(C)CC2=O)[C@H](OC(C)=O)[C@@H](OC(C)=O)[C@@H]1OC(C)=O,> 100
4,CC1(C)CC(=O)C=C(Nc2ccc(Br)cc2)C1,> 100
5,CC1(C)CC(=O)C=C(Nc2ccc(Cl)cc2)C1,> 100
6,CCCCSC(=S)C1=C(Nc2ccc(Cl)cc2Cl)CC(C)(C)CC1=O,> 100
7,CC1(C)CC(=O)C(C(=S)SCc2ccccc2)=C(Nc2ccc(Cl)cc2Cl)C1,> 100
8,CC(=O)OC[C@H]1O[C@@H](SC(=S)C2=C(Nc3ccc(Br)cc3)CC(C)(C)CC2=O)[C@H](OC(C)=O)[C@@H](OC(C)=O)[C@@H]1OC(C)=O,> 100
9,CCCCCCCCCCCSC(=S)C1=C(Nc2ccc(Br)cc2)CC(C)(C)CC1=O,> 100

# Test system: PBMC
# Test: Immunosuppressive activity in human PBMC assessed as inhibition of PHA-induced cell proliferation after 72 hrs by [methyl-3H]thymidine incorporation assay
# Format: functional, cell-based
# Details: not given
# Outline: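 Human PBMCs from healthy donor venous blood, isolated by density separation and cultured in RPMI-1640 with 10% FBS. Stimulated with PHA in the presence of increasing compound concentrations for 72 h at 37 °C, 5% CO₂. [methyl-³H]thymidine 0.5 µCi/well added for a further 18 h, then harvested and counted by liquid scintillation. Expressed as % of stimulated control, mean ± SD of triplicates; IC50 derived.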
SMILES,IC50 [µg/mL],inhibition
CC(C)=NNC1=C2C(=S)NN=C2CC(C)(C)C1,13.2,Dose-dependent effect
CCCCSC(=S)C1=C(Nc2ccc(Br)cc2)CC(C)(C)CC1=O,> 50,–
CC1(C)CC(=O)C(C(=S)SCc2ccccc2)=C(Nc2ccc(Cl)cc2)C1,> 50,–
CC(=O)OC[C@H]1O[C@@H](SC(=S)C2=C(Nc3ccc(Cl)cc3Cl)CC(C)(C)CC2=O)[C@H](OC(C)=O)[C@@H](OC(C)=O)[C@@H]1OC(C)=O,15.8,–
CC1(C)CC(=O)C=C(Nc2ccc(Br)cc2)C1,> 50,–
CC1(C)CC(=O)C=C(Nc2ccc(Cl)cc2)C1,15,–
CCCCSC(=S)C1=C(Nc2ccc(Cl)cc2Cl)CC(C)(C)CC1=O,> 50,–
CC1(C)CC(=O)C(C(=S)SCc2ccccc2)=C(Nc2ccc(Cl)cc2Cl)C1,> 50,–
CC(=O)OC[C@H]1O[C@@H](SC(=S)C2=C(Nc3ccc(Br)cc3)CC(C)(C)CC2=O)[C@H](OC(C)=O)[C@@H](OC(C)=O)[C@@H]1OC(C)=O,8.8,Dose-dependent effect
CCCCCCCCCCCSC(=S)C1=C(Nc2ccc(Br)cc2)CC(C)(C)CC1=O,> 50,–

# Test system: THP-1
# Test: Antiinflammatory activity in PMA-stimulated human THP1 cells assessed as inhibition of LPS-induced TNFalpha production at 25 ug/mL after 4 hrs
# Format: functional
# Details: THP-1, 4 h
# Outline: (§4)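 THP-1 cells plated at 2.5 × 10⁵ cells/mL and differentiated to macrophage-like cells with PMA (20 ng/mL final) for 24 h at 37 °C, 5% CO₂. Then stimulated with LPS (50 ng/mL final) and treated with test compounds. TNF-α was measured in supernatant at 4 h and IL-1β at 18 h by DuoSet ELISA.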
row,SMILES,inhibition at 25 µg/mL [%]
1,CCCCSC(=S)C1=C(Nc2ccc(Br)cc2)CC(C)(C)CC1=O,-31.4
2,CC1(C)CC(=O)C(C(=S)SCc2ccccc2)=C(Nc2ccc(Cl)cc2)C1,-21
3,CC(=O)OC[C@H]1O[C@@H](SC(=S)C2=C(Nc3ccc(Cl)cc3Cl)CC(C)(C)CC2=O)[C@H](OC(C)=O)[C@@H](OC(C)=O)[C@@H]1OC(C)=O,-48.2
4,CC1(C)CC(=O)C=C(Nc2ccc(Br)cc2)C1,-31.4
5,CC1(C)CC(=O)C=C(Nc2ccc(Cl)cc2)C1,-4.3
6,CCCCSC(=S)C1=C(Nc2ccc(Cl)cc2Cl)CC(C)(C)CC1=O,-14.7
7,CC1(C)CC(=O)C(C(=S)SCc2ccccc2)=C(Nc2ccc(Cl)cc2Cl)C1,-50.3
8,CC(=O)OC[C@H]1O[C@@H](SC(=S)C2=C(Nc3ccc(Br)cc3)CC(C)(C)CC2=O)[C@H](OC(C)=O)[C@@H](OC(C)=O)[C@@H]1OC(C)=O,58.7
9,CCCCCCCCCCCSC(=S)C1=C(Nc2ccc(Br)cc2)CC(C)(C)CC1=O,-58.7

# Test system: CC-1
# Test: Cytotoxicity against Wistar rat CC1 cells after 48 hrs by MTT assay
# Format: cell-based
# Details: CC-1, 48 h
# Outline: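 Plated at 6 × 10⁴ cells/mL for 24 h at 37 °C, 5% CO₂, then exposed to compounds (up to 20 µg/mL) in triplicate for 48 h. MTT 0.5 mg/mL for 4 h, formazan dissolved in DMSO, A540; mean ± SD of triplicates.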
row,SMILES,IC50 [µg/mL]
1,CC(=O)OC[C@H]1O[C@@H](SC(=S)C2=C(Nc3ccc(Br)cc3)CC(C)(C)CC2=O)[C@H](OC(C)=O)[C@@H](OC(C)=O)[C@@H]1OC(C)=O,19.8

# Test system: J774.2
# Test: Antiinflammatory activity in lipopolysaccharide-induced mouse J774.2 cells assessed as inhibition of nitric oxide production after 24 hrs by Griess method
# Format: functional, cell-based
# Details: J774.2, 24 h
# Outline: as §1
row,SMILES,IC50 [µM]
1,CC(C)=NNC1=C2C(=S)NN=C2CC(C)(C)C1,36.4
2,CC(=O)OC[C@H]1O[C@@H](SC(=S)C2=C(Nc3ccc(Cl)cc3Cl)CC(C)(C)CC2=O)[C@H](OC(C)=O)[C@@H](OC(C)=O)[C@@H]1OC(C)=O,16.1
3,CC1(C)CC(=O)C=C(Nc2ccc(Br)cc2)C1,49.1
4,CC1(C)CC(=O)C=C(Nc2ccc(Cl)cc2)C1,63.8
5,CC(=O)OC[C@H]1O[C@@H](SC(=S)C2=C(Nc3ccc(Br)cc3)CC(C)(C)CC2=O)[C@H](OC(C)=O)[C@@H](OC(C)=O)[C@@H]1OC(C)=O,7.7

# Test system: PBMC
# Test: Immunosuppressive activity against human PBMC assessed as inhibition of PHA/PMA-induced IL2 production after 18 hrs by ELISA
# Details: not given
SMILES,IC50 [µg/mL],inhibition
CC(C)=NNC1=C2C(=S)NN=C2CC(C)(C)C1,14.7,Dose-dependent effect
CCCCSC(=S)C1=C(Nc2ccc(Br)cc2)CC(C)(C)CC1=O,> 20,–
CC1(C)CC(=O)C(C(=S)SCc2ccccc2)=C(Nc2ccc(Cl)cc2)C1,> 20,–
CC(=O)OC[C@H]1O[C@@H](SC(=S)C2=C(Nc3ccc(Cl)cc3Cl)CC(C)(C)CC2=O)[C@H](OC(C)=O)[C@@H](OC(C)=O)[C@@H]1OC(C)=O,> 20,–
CC1(C)CC(=O)C=C(Nc2ccc(Br)cc2)C1,> 20,–
CC1(C)CC(=O)C=C(Nc2ccc(Cl)cc2)C1,> 20,–
CCCCSC(=S)C1=C(Nc2ccc(Cl)cc2Cl)CC(C)(C)CC1=O,> 20,–
CC1(C)CC(=O)C(C(=S)SCc2ccccc2)=C(Nc2ccc(Cl)cc2Cl)C1,> 20,–
CC(=O)OC[C@H]1O[C@@H](SC(=S)C2=C(Nc3ccc(Br)cc3)CC(C)(C)CC2=O)[C@H](OC(C)=O)[C@@H](OC(C)=O)[C@@H]1OC(C)=O,3.4,Dose-dependent effect
CCCCCCCCCCCSC(=S)C1=C(Nc2ccc(Br)cc2)CC(C)(C)CC1=O,> 20,–

# Test system: 3T3-L1
# Test: Cytotoxicity against mouse 3T3L1 cells after 48 hrs by MTT assay
# Format: cell-based
# Details: 3T3-L1, 48 h
# Outline: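 3T3-L1 mouse embryo fibroblasts in DMEM with 10% FBS. Plated at 6 × 10⁴ cells/mL for 24 h at 37 °C, 5% CO₂, then exposed to compounds (up to 20 µg/mL) in triplicate for 48 h. Viability by MTT 0.5 mg/mL for 4 h, DMSO solubilization, absorbance at 540 nm; mean ± SD of triplicates.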
row,SMILES,IC50 [µg/mL]
1,CC(=O)OC[C@H]1O[C@@H](SC(=S)C2=C(Nc3ccc(Br)cc3)CC(C)(C)CC2=O)[C@H](OC(C)=O)[C@@H](OC(C)=O)[C@@H]1OC(C)=O,> 20

# Test system: THP-1
# Test: Antiinflammatory activity in PMA-stimulated human THP1 cells assessed as inhibition of LPS-induced IL-1beta production at 25 ug/mL after 18 hrs
# Format: functional
# Details: THP-1, 18 h
# Outline: as §4
row,SMILES,inhibition at 25 µg/mL [%]
1,CC1(C)CC(=O)C(C(=S)SCc2ccccc2)=C(Nc2ccc(Cl)cc2)C1,13.1
2,CC1(C)CC(=O)C=C(Nc2ccc(Br)cc2)C1,-26.8
3,CC1(C)CC(=O)C=C(Nc2ccc(Cl)cc2)C1,17.2
4,CCCCSC(=S)C1=C(Nc2ccc(Cl)cc2Cl)CC(C)(C)CC1=O,-22
5,CC1(C)CC(=O)C(C(=S)SCc2ccccc2)=C(Nc2ccc(Cl)cc2Cl)C1,-119
6,CC(=O)OC[C@H]1O[C@@H](SC(=S)C2=C(Nc3ccc(Br)cc3)CC(C)(C)CC2=O)[C@H](OC(C)=O)[C@@H](OC(C)=O)[C@@H]1OC(C)=O,59.2
7,CCCCCCCCCCCSC(=S)C1=C(Nc2ccc(Br)cc2)CC(C)(C)CC1=O,-22.7
